Reference: the EternaBench riboswitch data

Test system: MS2 coat protein
Assay: apparent Kd, MS2 coat protein; higher = weaker binding; RNA-MaP array; FMN 200 µM where present
How it was run: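 Green signal was scaled to red-channel RNA signal and control-cluster median Fmax, and the apparent Kd was taken as the median of filtered per-cluster binding-curve fits. The binding series used SNAP-549-labelled MS2 coat protein from 0.7 or 1.5 nM, doubling to 3 µM, on designs transcribed by stalled E. coli RNA polymerase on Illumina sequencing-chip clusters. Each series ran without and then with constant ligand in 100 mM Tris-HCl pH 7.5, 80 mM KCl, 4 mM MgCl2, BSA, DTT, yeast tRNA and Tween-20.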

[1] = designed as: OFF switch for flavin mononucleotide, no ligand
[2] = ligand present: flavin mononucleotide, designed as: OFF switch for flavin mononucleotide
[3] = designed as: ON switch for flavin mononucleotide, no ligand
[4] = ligand present: flavin mononucleotide, designed as: ON switch for flavin mononucleotide

**Q.** With “AAAAAACAUGAGGAUCACCCAUGUGAGGAUAUCGUGCAGAAAAAAAAAAAAAACUGCACGAGAAGGCACAUGAA” as the sequence, how does the “apparent Kd” value [1] read?
**A.** Its value is 237 nM.

**Q.** What about the “apparent Kd” value [2] of the same sequence?
**A.** The value was 460 nM.

**Q.** What does the source list for “GAAUGUCGGGUAGGAUAUGACGUGCCACGGAGGUCAGAAGGGCCACGACAUGAGGAUCACCCAUGUACUGUAUUCCUUUUUCAA”?
**A.** apparent Kd [1]: 22.9 nM; apparent Kd [2]: 60.4 nM

**Q.** Which results are given for “AGUUCUUGUGAAGGAUAUACGGCGGGUCGCGCAGUAGAAGGUCACAUGAGGAUCACCCAUGUCGACAAUGUGCAGUAUCGACAA”?
**A.** apparent Kd [1]: 135 nM; apparent Kd [2]: 271 nM

**Q.** Which “apparent Kd” value [3] does the source give for “UGGUACAUGGGAGGAUAUGGGUUGAUAACAUGAGGAUCACCCAUGUUAAAAUGCCGAAAGGCAAACUAGAAGGCCCAUGUACCU” here?
**A.** Its value is 443 nM.

**Q.** And the “apparent Kd” value [4]?
**A.** The value was 32.2 nM.

**Q.** Which results are given for “UGCAGGUGAGGAUAUGCGGGCGAUUAAACAUAUAAAUGCAAGCAGAAGGCACAUGAGGAUCACCCAUGUAGUCC”?
**A.** apparent Kd [1]: 26 nM; apparent Kd [2]: 36.1 nM

**Q.** Which results are given for “UGAAAUCAUGUAGGAUAUGCAUGGCGAAGCUACGCAGAAGGACAUGAGGAUCACCCAUGUUAUAGCUACCCAGCUCGGUGGCAA”?
**A.** apparent Kd [1]: 39.6 nM; apparent Kd [2]: 117 nM

**Q.** Which results are given for “CCCUCACAUGAGGAUCACCCAUGUCAGGAUAUGCGCGGCCAAAAGGGCUGCUAAGGCAGCAGAAGGGACGUGAA”?
**A.** apparent Kd [1]: 15.9 nM; apparent Kd [2]: 19.5 nM

**Q.** With “AAACAUGUCCGAGGAUAUCUGAGAUCAUUUUCAAGAGAAGGCGGACAUGAGGAUCACCCAUGUCUCUCCUCAUCAACUCCACAU” as the sequence, how does the “apparent Kd” value [1] read?
**A.** The value was 7.47 nM.

**Q.** And the “apparent Kd” value [2]?
**A.** Its value is 39.1 nM.

**Q.** “CUUUAGUGAGGAUAUGUGGCUUCGAUCGUGAGAUCGAGGCUACAGAAGGCACAUGAGGAUCACCCAUGUUCCUA” was tested. Which “apparent Kd” value [1] did it give?
**A.** The value was 16.6 nM.

**Q.** What about the “apparent Kd” value [2] of the same sequence?
**A.** Its value is 59.4 nM.

**Q.** Which results are given for “AGCAUGCUAGGAUAUACGGGACAUUAGGGUUCGUUGUAUGGACAUGAGGAUCACCCAUGUAGAAGGAGCGUGCA”?
**A.** apparent Kd [1]: 28 nM; apparent Kd [2]: 99.8 nM

**Q.** How did the “apparent Kd” value [1] turn out when “AAAGUGUCAGGAUAUACAUGAGGAUCACCCAUGUAUCUUUUUGAUCGUAGGGUGCACCGUAGAAGGGACACUCC” was run?
**A.** The value was 27.4 nM.

**Q.** And the “apparent Kd” value [2]?
**A.** The value was 37.1 nM.

**Q.** How did the “apparent Kd” value [1] turn out when “AAAUAGUUAGGAUAUACAUGAGGAUCACCCAUGUGGACUGAUGGCGAUUAAUUUAGUGGUAGAAGGGACUCAAA” was run?
**A.** The value was 43.9 nM.

**Q.** And the “apparent Kd” value [2]?
**A.** The value was 49.9 nM.

**Q.** With “AAUAACAGAGGAUAUACUAUUUUAUGUGUUUAUUGUUUUGAACAUGAGGAUCACCCAUGUAGAAGGCUGAUUAA” as the sequence, how does the “apparent Kd” value [1] read?
**A.** Its value is 41 nM.

**Q.** And the “apparent Kd” value [2]?
**A.** Its value is 58.7 nM.

**Q.** Which results are given for “GGUGCGUUUGUGAGGAUAUGCUGGUCCUUGGGUCAGCAGAAGGCACAUGAGGAUCACCCAUGUGGUGUCGUACC”?
**A.** apparent Kd [1]: 358 nM; apparent Kd [2]: 42.9 nM

**Q.** What does the source list for “CCCGUGUGUUAAGGAUAUGGCAGGCGCGUUGAACCAGAAGGUAGCACAUGAGGAUCACCCAUGUGAAUGCUCACGACUCGAGCA”?
**A.** apparent Kd [1]: 40.1 nM; apparent Kd [2]: 23.6 nM

**Q.** With “AUGACAGGCAGAGCGCAACGGCGAACAUGAGGAUCACCCAUGUAGGAUAUGCUACACAAAGUGUAGCAGAAGGACAUGCGACGA” as the sequence, how does the “apparent Kd” value [1] read?
**A.** The value was 48.3 nM.

**Q.** What about the “apparent Kd” value [2] of the same sequence?
**A.** Its value is 206 nM.

**Q.** Which results are given for “UUAUUACGAGGAUAUCGUUUUUAUCACAUGAGGAUCACCCAUGUAAUUUAUGUUUCGUUUCGAGAAGGCGUUUGUU”?
**A.** apparent Kd [1]: 23.4 nM; apparent Kd [2]: 19.6 nM

**Q.** How did the “apparent Kd” value [1] turn out when “AGUCGGCGAGGAUAUACAUGAGGAUCACCCAUGUGAGAGAUAAAAGUGAGUUAGACAAGUAGAAGGCGCUGACA” was run?
**A.** Its value is 59.7 nM.

**Q.** And the “apparent Kd” value [2]?
**A.** Its value is 469 nM.

**Q.** For “GCGUAACAUGAGGAUCACCCAUGUGCCCGAGAAUUCGGGCCGAGAAGGGUGACCGGACGUAUGGCACAGGAUAUCGACGUUGUG”, which “apparent Kd” value [3] is on record?
**A.** The value was 25.2 nM.

**Q.** What about the “apparent Kd” value [4] of the same sequence?
**A.** The value was 12.1 nM.

**Q.** With “CUUUUGUGAGGAUAUCAGUAGUAAUACAAUAGUAUUACUACUGAGAAGGCACAUGAGGAUCACCCAUGUUCCUU” as the sequence, how does the “apparent Kd” value [1] read?
**A.** The value was 16 nM.

**Q.** What about the “apparent Kd” value [2] of the same sequence?
**A.** Its value is 29.5 nM.

**Q.** Which results are given for “UUAUUAUAUGUAGGAUAUGCAUAUUGUUGUUAUGCAGAAGGACAUGAGGAUCACCCAUGUAUAUUAUUGUUAUAUAUUGUAUAU”?
**A.** apparent Kd [1]: 24.6 nM; apparent Kd [2]: 30.5 nM

**Q.** For “UAAGCGCAGGAGAAGGGCACUGGACGCUCGCUACAUGAGGAUCACCCAUGUGCAGGAUAUCCGGCGCCACCCGCAAACUCGGUG”, which “apparent Kd” value [1] is on record?
**A.** The value was 15.8 nM.

**Q.** What about the “apparent Kd” value [2] of the same sequence?
**A.** The value was 72.1 nM.

**Q.** For “GAUUAUAAGUAAGGAUAUGUAUAUGAAACAUCUACAGAAGGUACAUGAGGAUCACCCAUGUUCUUGCAGCGUGACUCUGUGAUC”, which “apparent Kd” value [1] is on record?
**A.** Its value is 63.6 nM.

**Q.** And the “apparent Kd” value [2]?
**A.** Its value is 130 nM.
